# Active and inactive are the calls of the source.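 The calls were made as follows, unless noted: active = a full or partial loss of lipid-probe fluorescence in the fish gall bladder, intestine or both, judged by eye; inactive = no fluorescence loss, or compound toxic to the fish.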
# Legend:
# [1] = inhibitors of TNFa-induced NFkB p65 translocation, primary screen, imaging, HUVEC, MLSMR starter and 10KST1 sets (AID 438;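 active = inhibition above 20% together with a positive visual image hit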;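 also: compound added about 3h40 before a 20 min TNFalpha stimulation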;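 as to inhibition: signal is the nuclear over cytoplasmic p65 intensity ratio per well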); settings: HUVEC TNFa-induced p65 nuclear translocation; cell count: measured here: nuclei count (cytotoxicity indicator), at 2.08 µM; inhibition: at 2 µM, stronger effect = higher value, 0% TNFa-plus-vehicle, 100% no-TNFa wells
# [2] = endothelial E-selectin expression blockers – imaging, HUVEC, immunofluorescence, MLSMR starter and 10KST1 sets, primary screen (AID 487;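 active = visually confirmed hit in the image check and inhibition above 20%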;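 as to inhibition: signal is fraction of cell area covered by stained E-selectin grains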;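 as to nuclei count: 100% = median nuclei count of all wells on the same plate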); settings: HUVEC TNFalpha-induced E-selectin immunofluorescence imaging, at 2 µM; inhibition: stronger effect = higher value; nuclei count: measured here: cell number, toxicity
# [3] = Primary imaging screen for DUSP6 inhibitors that restore phospho-Erk in transfected HeLa cells, chemical complementation (AID 609;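 active = compounds giving at least 50% inhibition in the cell-based MKP-3 phosphatase rescue imaging test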;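 as to inhibition: phospho-Erk level distribution per well compared with pooled transfected vehicle control wells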); settings: HeLa MKP-3 transfected, phospho-Erk imaging KS statistic, at 10 µM, cells stimulated with TPA for 15 min
# [4] = biological target: Dual specificity protein phosphatase 6 (Homo sapiens) (UniProt Q16828); experiment: as above; settings: HeLa MKP-3 transfected, phospho-Erk imaging KS statistic; at 10 µM; stronger effect = higher value; cells stimulated with TPA for 15 min
# Sequence of Dual specificity protein phosphatase 6 (Homo sapiens) (Q16828 whole entry, looked up): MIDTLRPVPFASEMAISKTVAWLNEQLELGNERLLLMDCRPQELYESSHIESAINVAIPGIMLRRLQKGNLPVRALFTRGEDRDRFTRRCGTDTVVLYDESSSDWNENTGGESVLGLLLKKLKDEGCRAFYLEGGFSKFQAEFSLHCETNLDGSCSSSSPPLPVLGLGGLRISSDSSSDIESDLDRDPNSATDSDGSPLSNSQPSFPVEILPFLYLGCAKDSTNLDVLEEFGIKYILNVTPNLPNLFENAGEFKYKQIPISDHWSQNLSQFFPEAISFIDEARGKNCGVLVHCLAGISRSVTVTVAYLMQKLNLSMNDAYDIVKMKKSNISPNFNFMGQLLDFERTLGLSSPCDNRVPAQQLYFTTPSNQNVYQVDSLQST
# [5] = biological target: Voltage-gated potassium channel subunit beta-2 (Rattus norvegicus) (UniProt P62483); experiment: inhibitors of rat Kvbeta2 reductase activity – biochemical, NADPH fluorescence, primary screen (AID 622;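 active = fluorescence slope higher than the sample average by over 3 SD, cut at about -0.22 in these data, passing the limit was not always enough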;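 also: slope of raw intensity against log time taken from 70 to 1610 s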); settings: recombinant KvBeta, 4-cyanobenzaldehyde reduction, at 10 µM, stronger effect = higher value
# Sequence of Voltage-gated potassium channel subunit beta-2 (Rattus norvegicus) (P62483 whole entry, looked up): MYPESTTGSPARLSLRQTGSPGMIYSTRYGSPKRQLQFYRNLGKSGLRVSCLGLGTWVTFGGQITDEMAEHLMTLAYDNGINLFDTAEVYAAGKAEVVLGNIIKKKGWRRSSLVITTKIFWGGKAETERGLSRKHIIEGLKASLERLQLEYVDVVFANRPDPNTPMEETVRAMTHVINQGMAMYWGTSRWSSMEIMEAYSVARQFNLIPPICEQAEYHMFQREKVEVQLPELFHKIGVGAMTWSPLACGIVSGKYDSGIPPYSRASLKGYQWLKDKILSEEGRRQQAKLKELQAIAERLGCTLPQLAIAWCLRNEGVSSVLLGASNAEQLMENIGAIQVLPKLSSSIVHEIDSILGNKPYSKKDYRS
# [6] = biological target: Voltage-gated potassium channel subunit beta-2 (Rattus norvegicus) (UniProt P62483); experiment: enhancers of rat Kvbeta2 NADPH turnover – biochemical, NADPH fluorescence, primary screen (AID 623;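 active = NADPH fluorescence slope more negative than the mean of all samples by about 3 SD, 99.7% confidence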;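 also: fluorescence intensity change per second fitted from 20 to 320 s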); settings: Recombinant KvBeta, NADPH fluorescence decrease slope, 10 min; at 10 µM; stronger effect = lower value
# [7] = biological target: Muscarinic acetylcholine receptor M4 (Homo sapiens) (UniProt P08173); experiment: M4-linked GIRK flux change, two-sided – cell-based, HEK293 M4/GIRK, thallium flux, BTC-AM, M4 allosteric agonist project, primary screen (AID 625;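 active = fluorescence slope after compound addition differing from the mean of all tested samples at 99.7% confidence, mostly higher but some lower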;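 also: thallium influx through GIRK channels coupled to M4 in HEK293 cells with BTC-AM dye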); settings: at 10 µM, actives lie on both sides
# Sequence of Muscarinic acetylcholine receptor M4 (Homo sapiens) (P08173 whole entry, looked up): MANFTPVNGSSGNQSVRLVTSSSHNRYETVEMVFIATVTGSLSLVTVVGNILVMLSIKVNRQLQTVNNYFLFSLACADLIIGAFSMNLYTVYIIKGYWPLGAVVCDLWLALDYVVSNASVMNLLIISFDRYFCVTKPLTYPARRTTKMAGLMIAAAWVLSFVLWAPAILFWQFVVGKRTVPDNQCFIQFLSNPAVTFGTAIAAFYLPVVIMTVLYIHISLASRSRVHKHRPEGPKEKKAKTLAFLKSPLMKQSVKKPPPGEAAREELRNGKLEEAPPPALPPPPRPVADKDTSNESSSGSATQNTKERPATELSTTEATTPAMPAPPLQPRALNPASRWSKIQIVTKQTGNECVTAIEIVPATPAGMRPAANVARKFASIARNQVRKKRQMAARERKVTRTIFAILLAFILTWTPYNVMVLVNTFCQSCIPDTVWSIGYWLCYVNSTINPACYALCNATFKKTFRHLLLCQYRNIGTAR
# In short: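 Material: M4/GIRK1/GIRK2 stable HEK293 cell line. Medium: pH 7.3 thallium assay buffer. Dosing: single compound concentration, 10 µM final. Schedule: 1 h dye loading, 2 min kinetic read. Measured by: kinetic fluorescence with BTC-AM dye. Read-out: post-addition slope, 15–24 s, of baseline-normalized fluorescence. Benchmarks: carbachol and DMSO controls.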
# [8] = inhibitors of larval lipid processing in zebrafish, primary screen, whole organism, PED6 fluorescence, gall bladder and intestine (AID 686); settings: Zebrafish larvae PED6 lipid processing, fluorescence scoring; screened at 20 µM (by protocol);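 also: larvae 5 to 7 days old with five fish per well; signal comes from phospholipase A2 cleavage of quenched PED6 carried via bile; overnight exposure to compound and PED6 before scoring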
# In short: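 System: live zebrafish larvae aged 5-7 days, whole organism; measure: graded gall bladder and intestinal fluorescence inhibition per well; incubation: overnight exposure; reagent: ingested quenched lipid PED6 at 100 nM; signal: By-eye fluorescence microscopy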
# [9] = loss of swimming-algae plug formation – whole organism, Chlamydomonas reinhardtii, WT vs cilia-less mutant, absorbance, 96-well, primary screen (AID 463189;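 active = inhibition at or above 50% relative to wild type and mutant plate controls; inactive = inhibition below 50%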;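 also: 0% = wild type cc124 cells in DMSO and 100% = ciliumless bld1 mutant cells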); settings: Chlamydomonas reinhardtii gravitaxis, OD600 absorbance, 2 days; at 10 µM; stronger effect = higher value
# [10] = measured here: cell density z-score
# [11] = measured here: nuclear c-Myc green intensity z-score
# [12] = measured here: nuclear pErk red intensity z-score, stronger effect = higher value
SMILES,cell count [1],inhibition [1],inhibition [2],nuclei count [2] [%],"z-score [3, 10]","z-score [3, 11]","z-score [3, 12]",inhibition [4],fluorescence slope [5],NADPH fluorescence slope [6],fluorescence slope [7],outcome [8],inhibition [9]
CCOC(=O)CSc1nnc(C)c(=O)[nH]1,670,-5.5% (inactive),-201% (inactive),163,-0.66,0.692,1.49,-16.8% (inactive),-0.476 (inactive),-4.6e-05 (inactive),0.0066 (inactive),inactive,-3.91% (inactive)
Cc1ccc(N2C(=O)CC(Cn3nc(C)cc3C)C2=O)cc1 (centres undefined),471,-3.4% (inactive),5.8% (inactive),98.6,0.966,-0.538,-0.159,11.9% (inactive),-0.387 (inactive),-2e-06 (inactive),0.00565 (inactive),inactive,25.4% (inactive)
CCOc1ccc(-c2nc(C#N)c(N3CCN(CC)CC3)o2)cc1,416,0.1% (inactive),-29.1% (inactive),129,0.554,0.103,0.968,-2.69% (inactive),-0.498 (inactive),-0.00012 (inactive),0.00446 (inactive),inactive,5.29% (inactive)
Cc1ccc(-c2n[nH]c(=O)c3ccccc23)cc1S(=O)(=O)NCCN1CCOCC1,449,-1.8% (inactive),-80.2% (inactive),160,-0.696,0.423,0.442,-3.95% (inactive),-0.41 (inactive),-4.4e-05 (inactive),0.00462 (inactive),inactive,19.7% (inactive)
CC1(C)C2CCC1(C)C(NC(=O)CCN1CCCCC1)C2 (centres undefined),570,-3.7% (inactive),-89.2% (inactive),163,0.233,1.96,0.463,5.95% (inactive),-0.4 (inactive),-4.2e-05 (inactive),0.00508 (inactive),inactive,55.5% (active)
CC(=O)c1ccc(C#CC(C)(C)O)s1,496,-2.5% (inactive),-51.1% (inactive),126,-0.749,0.398,0.00406,-3.97% (inactive),-0.386 (inactive),-7.4e-05 (inactive),0.00521 (inactive),inactive,-7.15% (inactive)
COC(=O)c1ccccc1OCc1cccc(C)n1,642,-3.5% (inactive),-85% (inactive),138,0.411,0.832,-0.721,1.9e-07% (inactive),-0.495 (inactive),-3.1e-05 (inactive),0.00518 (inactive),inactive,-11.3% (inactive)
Cc1cc2c(C)nc(Cc3ccccc3)nc2o1,561,-5.5% (inactive),-85.6% (inactive),149,-0.156,0.673,0.277,11.9% (inactive),-0.438 (inactive),-7.2e-05 (inactive),0.00471 (inactive),inactive,16.9% (inactive)
O=C(CC(c1ccc(F)cc1)c1ccco1)N1CCCC1 (centres undefined),494,-4% (inactive),-36.9% (inactive),182,-0.749,0.895,-0.708,9.91% (inactive),-0.404 (inactive),-1.7e-05 (inactive),0.00541 (inactive),inactive,-1.73% (inactive)
Cc1nc(NCCO)c(C#N)c2c1COC(C)(C)C2,538,-2.6% (inactive),-147% (inactive),132,-0.0329,1.94,-1.24,15.4% (inactive),-0.464 (inactive),-3.6e-05 (inactive),0.0044 (inactive),inactive,5.51% (inactive)
CCCCc1nc(N2CCOCC2)c(C#N)c2c1CCCC2,559,-11.7% (inactive),-89.9% (inactive),141,0.356,0.825,0.364,-15.1% (inactive),-0.449 (inactive),-0.000117 (inactive),0.00395 (inactive),inactive,11.9% (inactive)
Cc1nc(NCCCO)c(C#N)c2c1COC(C)(C)C2,588,-3.1% (inactive),-70% (inactive),142,-0.306,-0.435,-0.462,12.8% (inactive),-0.432 (inactive),-9.1e-05 (inactive),0.00443 (inactive),inactive,24% (inactive)
O=c1cc(O)nc2n1CCCS2,698,0.1% (inactive),56.2% (inactive),144,1.6,0.755,0.757,-9.53% (inactive),-0.418 (inactive),-5.5e-05 (inactive),0.00444 (inactive),inactive,0.661% (inactive)

# Source: PubChem BioAssay
